Results reported in ChEMBL document CHEMBL1140715, “Structure-activity relationships of novel iron chelators for the treatment of iron overload disease: the methyl pyrazinylketone isonicotinoyl hydrazone series” (J Med Chem, 2008).

Legend:
[1] = Antiproliferative activity against human […] cells by MTT assay; assay type: cell-based
Outline: (§1)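 MTT assay of cell proliferation; MTT colour formation directly proportional to viable cell number counted by Trypan blue staining. IC50 reported as mean ± SD of three experiments.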

[2] = Induction of intracellular iron mobilization in human […] cells relative to control; assay type: functional; parameters: concentration or dose not given beside the values
Outline: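 SK-N-MC cells prelabeled with 59Fe-Tf (0.75 µM) for 3 h at 37 °C, washed four times with ice-cold PBS, then incubated with chelator (50 µM) for 3 h at 37 °C. Released 59Fe in medium and cell pellet counted by γ-scintillation. Mean ± SD, three experiments, triplicate determinations.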

[3] = Partition coefficient, log P of the compound; assay type: physicochemical; details: octanol/water
Outline: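 Octanol–water partition coefficient measured spectrophotometrically.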

[4] = tested on: MRC5; test: Antiproliferative activity against human MRC5 cells by MTT assay; assay type: cell-based; outline: as §1

O=C(NN=C(c1ccccn1)c1ccccn1)c1ccccc1
IC50 [1]: 3.04 µM

C/C(=N\NC(=O)c1ccc(C(F)(F)F)cc1)c1cnccn1
IC50 [1]: 1.16 µM
Activity [2]: 31%
logP [3]: 2
IC50 [4]: 2.09 µM

O=C(N/N=C/c1ccccn1)c1ccccc1
IC50 [1]: 19.2 µM

O=C(N/N=C/c1ccccn1)c1ccc(O)cc1
IC50 [1]: > 80 µM

Nc1ccc(C(=O)N/N=C/c2ccccn2)cc1
IC50 [1]: > 80 µM

C/C(=N\NC(=O)c1ccc(O)cc1)c1cnccn1
IC50 [1]: 16.8 µM
Activity [2]: 39%
logP [3]: 1.9
IC50 [4]: > 80 µM

C/C(=N\NC(=O)c1ccc(N)cc1)c1cnccn1
IC50 [1]: 58.8 µM
Activity [2]: 34%
logP [3]: 1.3
IC50 [4]: > 80 µM

C/C(=N\NC(=O)c1ccc(Br)cc1)c1cnccn1
IC50 [1]: 1.22 µM
Activity [2]: 31%
logP [3]: 2.9
IC50 [4]: 2.94 µM

C/C(=N\NC(=O)c1ccc([N+](=O)[O-])cc1)c1cnccn1
IC50 [1]: 1.39 µM
Activity [2]: 31%
logP [3]: 2.1
IC50 [4]: 2.87 µM

O=C(NN=C(c1ccccn1)c1ccccn1)c1cccc(Br)c1
IC50 [1]: 0.24 µM

O=C(NN=C(c1ccccn1)c1ccccn1)c1ccc([N+](=O)[O-])cc1
IC50 [1]: 0.26 µM

O=C(NN=C(c1ccccn1)c1ccccn1)c1ccc(C(F)(F)F)cc1
IC50 [1]: 0.24 µM

O=C(N/N=C/c1ccccn1)c1ccc([N+](=O)[O-])cc1
IC50 [1]: 35.5 µM

O=C(N/N=C/c1ccccn1)c1cccs1
IC50 [1]: 22.7 µM

CN(C)C(=S)NN=C(c1ccccn1)c1ccccn1
IC50 [1]: 0.001 µM

O=C(N/N=C/c1c(O)ccc2ccccc12)c1ccncc1
IC50 [1]: 0.83 µM
Activity [2]: 44%

C/C(=N\NC(=O)c1cccc(Br)c1)c1cnccn1
IC50 [1]: 1.15 µM
Activity [2]: 31%
logP [3]: 2.9
IC50 [4]: 3.12 µM

O=C(NN=C(c1ccccn1)c1ccccn1)c1ccc(Br)cc1
IC50 [1]: 0.3 µM

O=C(N/N=C/c1ccccn1)c1ccc(Br)cc1
IC50 [1]: 17.7 µM

O=C(N/N=C/c1ccccn1)c1ccc(C(F)(F)F)cc1
IC50 [1]: 22.4 µM

O=C(N/N=C/c1ccccn1)c1ccncc1
IC50 [1]: > 80 µM

CC(=O)N(O)CCCCCNC(=O)CCC(=O)N(O)CCCCCNC(=O)CCC(=O)N(O)CCCCCN [DEFEROXAMINE]
IC50 [1]: 12.1 µM
Activity [2]: 16%

C/C(=N\NC(=O)c1ccccc1)c1cnccn1 [METHYL PYRAZINYLKETONE BENZOYL HYDRAZONE]
IC50 [1]: 3.62 µM
Activity [2]: 31%
logP [3]: 1.9
IC50 [4]: 7.04 µM

C/C(=N\NC(=O)c1ccncc1)c1cnccn1 [METHYL PYRAZINYLKETONE ISONICOTINOYL HYDRAZONE]
IC50 [1]: 5.79 µM
Activity [2]: 31%
logP [3]: 1.2
IC50 [4]: 25.2 µM

C/C(=N\NC(=O)c1cccs1)c1cnccn1 [METHYL PYRAZINYLKETONE THIOPHENECARBOXYL HYDRAZONE]
IC50 [1]: 2.13 µM
Activity [2]: 31%
logP [3]: 2.6
IC50 [4]: 5.54 µM

Cc1ncc(CO)c(/C=N/NC(=O)c2ccncc2)c1O [PYRIDOXAL ISONICOTINOYL HYDRAZONE]
Activity [2]: 40%

NC(=S)N/N=C/c1ncccc1N [TRIAPINE]
IC50 [1]: 0.66 µM
